# Measured values published in ChEMBL document CHEMBL1130075, “(2-Methyl-5-(methylsulfonyl)benzoyl)guanidine Na+/H+ antiporter inhibitors” (J Med Chem, 1997).
# Target: Sodium/hydrogen exchanger (Oryctolagus cuniculus, UniProt P23791+P50482+P26432)
# Experiment: Inhibition of 5-N-(ethyl isopropyl)-amiloride[EIPA]-sensitive Na+ uptake into acidified rabbit erythrocytes.
# Assay type: functional
# Summary of the method: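 Rabbit blood (heparinized) red cells, washed, acidified in pH 6.2 KCl buffer with ouabain, 10 min 37 °C; internal pH clamped with 200 μM DIDS and 1 mM acetazolamide, 30 min 37 °C. Uptake 5 min at 37 °C in pH 8.0 buffer with 10 mM NaCl plus ²²Na tracer, 1% DMSO. Triplicates; counts with 10 μM EIPA subtracted; IC50 by nonlinear fit.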
row,Structure (SMILES),IC50
1,Cc1cc(N2CCCC2)c(S(C)(=O)=O)cc1C(=O)N=C(N)N,11 nM
2,Cc1cc(N2CCC(N)CC2)c(S(C)(=O)=O)cc1C(=O)N=C(N)N,9.8 nM
3,CCc1cc(Oc2cccnc2)c(S(C)(=O)=O)cc1C(=O)N=C(N)N,27 nM
4,Cc1cc(C2CCC2)c(S(C)(=O)=O)cc1C(=O)N=C(N)N,8.2 nM
5,CCCCCc1cc(C)c(C(=O)N=C(N)N)cc1S(C)(=O)=O,27 nM
6,CS(=O)(=O)c1cc(C(=O)N=C(N)N)ccc1C#N,140 nM
7,CS(=O)(=O)c1cc(C(=O)N=C(N)N)c(N)cc1N1CCCC(O)C1 (configuration not stated),160 nM
8,Cc1c(C(=O)N=C(N)N)cc(S(C)(=O)=O)cc1-n1cccc1,100 nM
9,CS(=O)(=O)c1cc(C(=O)N=C(N)N)c(Cl)cc1Oc1cccnc1,52 nM
10,Cc1c(C(=O)N=C(N)N)ccc(Cl)c1S(C)(=O)=O,130 nM
11,CS(=O)(=O)c1cc(C(=O)N=C(N)N)ccc1C1CCCCC1,340 nM
12,CS(=O)(=O)c1cc(C(=O)N=C(N)N)c(F)cc1F,630 nM
13,CS(=O)(=O)c1cc(C(=O)N=C(N)N)ccc1-n1ccc(=O)cc1,710 nM
14,Cc1cc(N2CCCCC2)c(S(C)(=O)=O)cc1C(=O)N=C(N)N,21 nM
15,CCc1cc(OC)c(S(C)(=O)=O)cc1C(=O)N=C(N)N,30 nM
16,Cc1c(C(=O)N=C(N)N)cc(S(C)(=O)=O)c(Cl)c1[N+](=O)[O-],44 nM
17,Cc1cc(OC2CCCCC2)c(S(C)(=O)=O)cc1C(=O)N=C(N)N,37 nM
18,CS(=O)(=O)c1cc(C(=O)N=C(N)N)c(Cl)cc1N1CCC(N)CC1,20 nM
19,CS(=O)(=O)c1cc(C(=O)N=C(N)N)c(N)cc1N1CCCCC1,190 nM
20,CS(=O)(=O)c1cc(C(=O)N=C(N)N)ccc1Oc1cccnc1,76 nM
21,CS(=O)(=O)c1cc(C(=O)N=C(N)N)ccc1N1CCCC(O)C1 (configuration not stated),65 nM
22,COc1ccc(C(=O)N=C(N)N)cc1S(C)(=O)=O,270 nM
23,Cc1cc(N2CCCC(O)C2)c(S(C)(=O)=O)cc1C(=O)N=C(N)N (configuration not stated),30 nM
24,CS(=O)(=O)c1cc(C(=O)N=C(N)N)ccc1N1CCCCC1,130 nM

row,Structure (SMILES),IC50
1,Cc1c(C(=O)N=C(N)N)ccc(Oc2cccnc2)c1S(C)(=O)=O,2200 nM
2,CCc1cc(-n2ccc(=O)cc2)c(S(C)(=O)=O)cc1C(=O)N=C(N)N,930 nM
3,CS(=O)(=O)c1cc(C(=O)N=C(N)N)ccc1Br,180 nM
4,Cc1cc(SC(C)(C)C)c(S(C)(=O)=O)cc1C(=O)N=C(N)N,22 nM
5,COc1cc(N2CCC(N)CC2)c(S(C)(=O)=O)cc1C(=O)N=C(N)N,73 nM
6,CS(=O)(=O)c1cc(C(=O)N=C(N)N)c(Cl)cc1-n1ccnc1,130 nM
7,Cc1c(C(=O)N=C(N)N)cc(S(C)(=O)=O)c(-n2ccnc2)c1C,290 nM
8,Cc1c(C(=O)N=C(N)N)cc(S(C)(=O)=O)c(Oc2cccnc2)c1C,23 nM
9,CCc1cc(N2CCC(O)CC2)c(S(C)(=O)=O)cc1C(=O)N=C(N)N,41 nM
10,CS(=O)(=O)c1cc(C(=O)N=C(N)N)c(Cl)cc1Nc1ncccn1,49 nM
11,CS(=O)(=O)c1cc(C(=O)N=C(N)N)c(N2CCCCC2)cc1N1CCCCC1,1000 nM
12,CCN(CC)Cc1cc(Br)c(S(C)(=O)=O)cc1C(=O)N=C(N)N,9500 nM
13,CCc1cc(N2CCCCC2)c(S(C)(=O)=O)cc1C(=O)N=C(N)N,25 nM
14,Cc1c(C(=O)N=C(N)N)cc(S(C)(=O)=O)c(C)c1C,55 nM
15,CS(=O)(=O)c1cc(C(=O)N=C(N)N)ccc1N1CCC(N)CC1,160 nM
16,CS(=O)(=O)c1cc(C(=O)N=C(N)N)ccc1Oc1cncc(Cl)c1,75 nM
17,CS(=O)(=O)c1cc(C(=O)N=C(N)N)ccc1-n1ccnc1,150 nM
18,Cc1cc(C2CCCCC2)c(S(C)(=O)=O)cc1C(=O)N=C(N)N,22 nM
19,Cc1cc(OC2CCCC2)c(S(C)(=O)=O)cc1C(=O)N=C(N)N,27 nM
20,Cc1c(C(=O)N=C(N)N)cc(S(C)(=O)=O)c(C#N)c1C,370 nM
21,CCc1cc(Br)c(S(C)(=O)=O)cc1C(=O)N=C(N)N,41 nM
22,Cc1cc(N2CCN(c3ncccn3)CC2)c(S(C)(=O)=O)cc1C(=O)N=C(N)N,27 nM
23,CS(=O)(=O)c1cc(C(=O)N=C(N)N)c(Cl)cc1N1CCCC(O)C1 (configuration not stated),60 nM

# Continued, values first:
row,IC50,Structure (SMILES)
1,16 nM,COc1cc(C)c(C(=O)N=C(N)N)cc1S(C)(=O)=O
2,29 nM,Cc1c(C(=O)N=C(N)N)cc(S(C)(=O)=O)c(Cl)c1Cl
3,5.7 nM,CCCc1cc(C)c(C(=O)N=C(N)N)cc1S(C)(=O)=O
4,37 nM,Cc1cc(Sc2cccc(Cl)c2)c(S(C)(=O)=O)cc1C(=O)N=C(N)N
5,16 nM,Cc1cc(-c2ccco2)c(S(C)(=O)=O)cc1C(=O)N=C(N)N
6,58 nM,Cc1c(C(=O)N=C(N)N)cc(S(C)(=O)=O)c(Cl)c1C
7,42 nM,Cc1cc(-c2ccc(Cl)cc2Cl)c(S(C)(=O)=O)cc1C(=O)N=C(N)N
8,220 nM,Cc1cc(O)c(S(C)(=O)=O)cc1C(=O)N=C(N)N
9,14 nM,Cc1cc(Oc2cncc(Cl)c2)c(S(C)(=O)=O)cc1C(=O)N=C(N)N
10,210 nM,Cc1ccc(C(=O)N=C(N)N)cc1S(C)(=O)=O
11,100 nM,Cc1ccc(-c2ccc(C(=O)N=C(N)N)cc2S(C)(=O)=O)cc1
12,8.3 nM,Cc1cc(Nc2ncccn2)c(S(C)(=O)=O)cc1C(=O)N=C(N)N
13,14 nM,Cc1cc(Oc2ccccc2Cl)c(S(C)(=O)=O)cc1C(=O)N=C(N)N
14,8 nM,CCC(C)c1cc(C)c(C(=O)N=C(N)N)cc1S(C)(=O)=O (configuration not stated)
15,100 nM,Cc1cc(-n2cnc3ccccc32)c(S(C)(=O)=O)cc1C(=O)N=C(N)N
16,13 nM,Cc1cc(Oc2ccc(Cl)cc2)c(S(C)(=O)=O)cc1C(=O)N=C(N)N
17,13 nM,Cc1cc(Sc2ccncc2)c(S(C)(=O)=O)cc1C(=O)N=C(N)N
18,28 nM,Cc1cn(-c2cc(C)c(C(=O)N=C(N)N)cc2S(C)(=O)=O)cn1
19,63 nM,CCc1cc(Cl)c(S(C)(=O)=O)cc1C(=O)N=C(N)N
20,4.8 nM,CCc1cc(C)c(C(=O)N=C(N)N)cc1S(C)(=O)=O

row,IC50,Structure (SMILES)
1,14 nM,Cc1cc(Sc2ccccc2Cl)c(S(C)(=O)=O)cc1C(=O)N=C(N)N
2,45 nM,Cc1cc(-c2ccc(Cl)cc2)c(S(C)(=O)=O)cc1C(=O)N=C(N)N
3,21 nM,Cc1cc(Nc2ccccc2)c(S(C)(=O)=O)cc1C(=O)N=C(N)N
4,28 nM,Cc1cc(OCc2ccccc2)c(S(C)(=O)=O)cc1C(=O)N=C(N)N
5,75 nM,Cc1cc(-n2ccc(=O)cc2)c(S(C)(=O)=O)cc1C(=O)N=C(N)N
6,19 nM,CCOc1cc(C)c(C(=O)N=C(N)N)cc1S(C)(=O)=O
7,150 nM,Cc1ccc(S(C)(=O)=O)cc1C(=O)N=C(N)N
8,25 nM,Cc1cc(Cl)c(S(C)(=O)=O)cc1C(=O)N=C(N)N
9,6 nM,CSc1cc(C)c(C(=O)N=C(N)N)cc1S(C)(=O)=O
10,19 nM,Cc1cc(OC(C)C)c(S(C)(=O)=O)cc1C(=O)N=C(N)N
11,140 nM,CS(=O)(=O)c1cc(C(=O)N=C(N)N)c(Cl)cc1Cl
12,8.8 nM,Cc1cc(Oc2cccnc2)c(S(C)(=O)=O)cc1C(=O)N=C(N)N
13,5.9 nM,CCSc1cc(C)c(C(=O)N=C(N)N)cc1S(C)(=O)=O
14,25 nM,Cc1cc(-n2cccn2)c(S(C)(=O)=O)cc1C(=O)N=C(N)N
15,40 nM,COc1cc(Cl)c(C(=O)N=C(N)N)cc1S(C)(=O)=O
16,9.4 nM,Cc1cc(OC(C)(C)C)c(S(C)(=O)=O)cc1C(=O)N=C(N)N
17,19 nM,Cc1cc(Sc2ccc(Cl)cc2)c(S(C)(=O)=O)cc1C(=O)N=C(N)N
18,2800 nM,Cc1cc(-c2cc(C(F)(F)F)cc(C(F)(F)F)c2)c(S(C)(=O)=O)cc1C(=O)N=C(N)N
19,25 nM,Cc1ccc(-c2cc(C)c(C(=O)N=C(N)N)cc2S(C)(=O)=O)cc1
20,130 nM,CS(=O)(=O)c1cc(C(=O)N=C(N)N)c(N)cc1Cl

row,IC50,Structure (SMILES)
1,21 nM,Cc1cc(Oc2cccc(Cl)c2)c(S(C)(=O)=O)cc1C(=O)N=C(N)N
2,12 nM,Cc1cc(Br)c(S(C)(=O)=O)cc1C(=O)N=C(N)N
3,9.2 nM,Cc1cc(Nc2ccccn2)c(S(C)(=O)=O)cc1C(=O)N=C(N)N
4,380 nM,CS(=O)(=O)c1cc(C(=O)N=C(N)N)ccc1Cl
5,29 nM,Cc1cc(-n2ccnc2C)c(S(C)(=O)=O)cc1C(=O)N=C(N)N
6,130 nM,Cc1cc(-c2cc(Cl)cc(Cl)c2)c(S(C)(=O)=O)cc1C(=O)N=C(N)N
7,36 nM,Cc1cc(-c2ccc(F)cc2)c(S(C)(=O)=O)cc1C(=O)N=C(N)N
8,33 nM,Cc1cc(Nc2cccc(Cl)c2)c(S(C)(=O)=O)cc1C(=O)N=C(N)N
9,70 nM,Cc1cc(C#N)c(S(C)(=O)=O)cc1C(=O)N=C(N)N
10,37 nM,Cc1cc(C(F)(F)F)c(S(C)(=O)=O)cc1C(=O)N=C(N)N
11,16 nM,Cc1cc(N)c(S(C)(=O)=O)cc1C(=O)N=C(N)N
12,10 nM,Cc1cc(Oc2ccccc2)c(S(C)(=O)=O)cc1C(=O)N=C(N)N
13,44 nM,Cc1cc(F)c(S(C)(=O)=O)cc1C(=O)N=C(N)N
14,70 nM,Cc1cc(Br)c(C(=O)N=C(N)N)cc1S(C)(=O)=O
15,19 nM,Cc1cc(-c2ccccc2)c(S(C)(=O)=O)cc1C(=O)N=C(N)N
16,11 nM,Cc1cc(C)c(S(C)(=O)=O)cc1C(=O)N=C(N)N
17,14 nM,Cc1cc(Sc2ccccc2)c(S(C)(=O)=O)cc1C(=O)N=C(N)N
18,12 nM,Cc1cc(SC(C)C)c(S(C)(=O)=O)cc1C(=O)N=C(N)N
19,2 nM,Cc1cc(C(C)C)c(S(C)(=O)=O)cc1C(=O)N=C(N)N
20,23 nM,Cc1cc(-n2ccnc2)c(S(C)(=O)=O)cc1C(=O)N=C(N)N
